KCNK9 block: human KCNK9 channel inhibition. hit rate 1.2% among 310,000. AID 488922. B-score at 10 µM. Q9NPC2. HEK293 KCNK9, FluxOR thallium flux fluorescence; hits give low values;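 active = ratio B-score over 3 SD below the library mean, with starting fluorescence within 5 SD of its mean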;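 also: negative B-score means less thallium flux so channel inhibition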
Target sequence (Q9NPC2 whole entry, looked up): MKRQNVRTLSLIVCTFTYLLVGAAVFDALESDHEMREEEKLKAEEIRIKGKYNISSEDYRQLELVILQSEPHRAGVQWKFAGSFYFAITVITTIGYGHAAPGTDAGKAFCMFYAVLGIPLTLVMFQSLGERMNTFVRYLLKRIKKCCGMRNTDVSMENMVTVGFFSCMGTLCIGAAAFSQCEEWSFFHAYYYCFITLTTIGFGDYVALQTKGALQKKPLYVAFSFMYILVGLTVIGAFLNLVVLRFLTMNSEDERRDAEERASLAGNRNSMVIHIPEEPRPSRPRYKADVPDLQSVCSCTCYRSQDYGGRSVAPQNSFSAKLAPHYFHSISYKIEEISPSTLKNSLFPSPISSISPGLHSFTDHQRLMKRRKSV
KCNQ1 inh: inhibitors of human KCNQ1 potassium channel. P51787. B-score at 10 µM. CHO-K1 KCNQ1, FluxOR thallium flux fluorescence; hits give high values. hit rate 1.3% among 310,000;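 active = compounds whose thallium flux B-score, printed positive for inhibition, exceeds three library SD while starting fluorescence stays within three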;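 also: channel opened by potassium depolarization with thallium stimulus after 20 min compound exposure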
KCNK3 block: human KCNK3 channel inhibition, primary screen; hit rate 0.84% among 340,000; O14649; AID 602410; CHO-KCNK3 thallium flux, FluxOR fluorescence; hits give low values; B-score at 10 µM;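 active = B-score under library mean minus 4 SD, starting fluorescence ratio at most library mean plus 5 SD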;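 also: more negative B-score means stronger inhibition of thallium flux through KCNK3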
Kir21 inh: inhibitors of mouse Kir2.1 inward-rectifier potassium channel; P35561; hit rate 0.85% among 310,000; HEK293-Kir2.1, FluxOR thallium flux fluorescence; hits give low values; B-score at 10 µM;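 active = fluorescence ratio B-score at or below minus 3 SD of library scores, with starting-brightness B-score within 2 SD, cut at about -4.2 in these data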;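 also: channel flux triggered by added potassium and thallium sulfate stimulus; B-score of peak minus minimum fluorescence over baseline after thallium stimulus; more negative B-score means stronger Kir2.1 block with less thallium influx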
KCNQ1 pot: potentiators or activators of human KCNQ1 potassium channel | CHO-K1 KCNQ1, thallium flux FluxOR fluorescence; hits give high values | AID 2648 | B-score at 10 µM | hit rate 0.35% among 310,000;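 active = fluorescence ratio B-score, a plate-corrected score, at least three library SD, with initial intensity B-score within 5 SD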
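Schedule – 37 °C overnight plating, 90-min dark dye load, 20-min compound pretreatment · System – stable KCNQ1 CHO-K1 line · Probe or stimulus – thallium- and potassium-containing depolarizing buffer · Measured by – kinetic FluxOR fluorescence, 10 s baseline plus 110 s post-stimulus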
hERG rescue: shields human hERG channel from block by proarrhythmic agents. Q12809. CHO-hERG, FluxOR thallium flux, dofetilide IC70 present. activation (rescue from dofetilide block), less the hit threshold, % at 10 µM. hit rate 0.51% among 310,000;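 active = activation above the mean of controls blocked by dofetilide plus 5 SD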;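 also: thallium influx through hERG after potassium depolarization seen as dye fluorescence rise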
An asterisk follows results filed as active; i = inactive; nt = no result given. The list is not random: actives were taken first. Their share in the collection is about 3.7%.

SMILES	KCNK9 block	KCNQ1 inh	KCNK3 block	Kir21 inh	KCNQ1 pot	hERG rescue
CC(C)(C)c1ccccc1OCCCCCn1ccnc1	i	i	i	-7.4*	i	-22
CN(C)CC/C=C1\c2cc(F)ccc2CSc2ccccc21	i	i	i	-0.13	i	-6
COc1ccc(OC)c(NC(=O)C(=O)NNC(=O)COc2ccc(Br)cc2C)c1	i	i	i	2.1	66*	104*
CC(=O)C1=NN(c2ccccc2)C(c2cccs2)N1c1ccccc1 (stereo unspecified)	-7.6*	8*	nt	0.24	i	-9
N#Cc1cccc(NC(=O)CN2CCN(Cc3ccccc3)CC2)c1	i	i	i	-0.09	i	-8
O=C1CC(c2cccs2)Sc2nc3ccccc3n21 (stereo unspecified)	i	i	i	-0.18	i	-4
COc1cccc(OC)c1OCCOCCN1CCN(C)CC1	i	i	i	0.01	19*	19*
CCN(CC)P(=O)(Nc1ccc(C)cc1Br)c1ccc(N(C)C)cc1NC(=O)c1ccco1 (stereo unspecified)	i	7*	i	1.1	i	-17
C=CCN(CC=C)C(=S)NC(=O)/C=C/c1ccc(C)cc1	i	i	i	-0.58	i	-4
CC1=C/C(=N\Nc2ccccc2[N+](=O)[O-])CC(C)(C)C1	i	7*	i	0.07	i	-5
O=[N+]([O-])c1ccc(Cl)c(/C=N/N2CCN(c3ccccc3)CC2)c1	-7.8*	i	i	0.21	i	0
OC[C@H]1O[C@H](OC[C@H]2O[C@H](OC[C@H]3O[C@H](O[C@]4(CO)O[C@H](CO)[C@@H](O)[C@@H]4O)[C@H](O)[C@@H](O)[C@@H]3O)[C@H](O)[C@@H](O)[C@H]2O)[C@H](O)[C@@H](O)[C@H]1O	i	i	i	-0.06	32*	-3
COc1cc(/C=N/NC(=O)Cn2nc([N+](=O)[O-])cc2C)cc(Br)c1OCc1ccccc1	i	i	-9.9*	-2.3	i	-7
CCOc1ccccc1N1CCN(Cc2cccc(OC)c2OC)CC1	i	6*	i	-0.7	i	-16
COc1c(O)ccc(/C=N\NC(=O)c2ccc3c(c2)OCO3)c1[N+](=O)[O-]	i	i	i	-1.4	i	-1
O=C(Cn1c(COc2ccccc2)nc2ccccc21)Nc1cccc(Cl)c1	i	i	i	1.1	i	6.2*
CS(=O)(=O)N(CC(=O)NC1CCCC1)C1CCCCC1	i	i	i	-0.31	i	6.5*
COc1ccc(C(=O)COC(=O)c2ccccc2NS(=O)(=O)c2ccc(O)c([N+](=O)[O-])c2)cc1	i	9*	i	-0.96	i	-17
O=C(COC(=O)Cc1cccc(C(F)(F)F)c1)Nc1ccc2c(c1)OCCO2	i	i	i	-0.01	i	-5
CC(=O)C[C@@H](O)CC(=O)[C@@H]1OC(=O)[C@H](C)C/C=C\Cc2ccccc21	nt	nt	i	nt	nt	nt
CCOC(=O)C1CCN(C(=O)Cc2c(C(=O)O)n(CC)c3ccccc23)CC1	i	i	i	-0.6	i	5.5*
COc1ccc(C(=O)N(Cc2ccccc2)c2cccc(C)c2)cc1	i	i	i	-1.5	i	-11
CCC1CCCCN1CCCNC(=O)CCC(=O)N1CC(C)Oc2ccccc21 (stereo unspecified)	i	i	i	0.78	i	-6
CCOC(=O)c1cnn(-c2nc3c(C)cccc3s2)c1C(F)(F)F	-7.9*	i	i	0.96	i	-10
N#C/C(=C/c1ccc(Sc2nc3ccccc3[nH]2)o1)c1cccc(Br)c1	i	i	-10*	0.36	i	-9
SMILES	KCNK9 block	KCNQ1 inh	KCNK3 block	Kir21 inh	KCNQ1 pot	hERG rescue
O=C(N[C@H]1CCC(=O)N(CCSc2ccc(Br)cc2)CC1)OCc1ccccc1	nt	nt	i	nt	nt	nt
O=C(CN1c2cccc3cccc(c23)S1(=O)=O)Nc1ccc(F)c(F)c1F	nt	nt	-9.4*	nt	nt	nt
CN=C1S/C(=C\c2ccc(N3CCCC3)c(F)c2)C(=O)N1C	i	11*	i	-0.77	i	-8
O=C1c2cc([N+](=O)[O-])ccc2-c2cc(Br)c(N=C(NO)C(F)(F)F)cc21	nt	nt	-9.5*	nt	nt	nt
Cc1ccc(CCS(=O)(=O)c2ccc(C(C)(C)C)cc2)cn1	i	i	i	-0.94	i	-11
C/C(=N\Nc1nc(N2CCCCCC2)nc(N2CCCCCC2)n1)c1ccccc1	i	14*	i	-1.7	i	-13
Cc1ccc(S(=O)(=O)/N=C2/NC(=O)/C(=C\c3ccccc3)S2)cc1	nt	nt	i	nt	nt	nt
O=C(NC(=S)Nc1ccccc1)c1cc(-c2ccccc2)nc2ccccc12	i	i	i	1	33*	4
CC(NCc1cc(Br)ccc1OCC(=O)NCc1ccccc1)c1ccccc1 (stereo unspecified)	i	6*	i	-16*	i	-39
CCCN(CCC)c1nc(N(CCC)CCC)[nH]c(=O)n1	i	i	i	1.1	i	-7
CCOC(=O)C1=C(C)N=C2SC(C)C(=O)N2C1c1ccc(OC(C)=O)c(OCC)c1 (stereo unspecified)	i	i	nt	-1.5	i	-9
COc1ccc(C)cc1-n1nnnc1SCC(=O)NC1CCCC1	nt	nt	i	nt	nt	nt
Cc1cc(NC(=O)CN2C(=O)N(C)C3(CCCCC3)C2=O)ccc1Br	nt	nt	i	nt	nt	nt
COC(=O)c1ccc(NC(=S)NC2CCCCC2)cc1	i	i	i	-0.08	i	-21
O=S(=O)(NCCSc1ccc(Cl)cc1)c1ccc(F)cc1	i	i	i	-2.1	i	-16
CC(C)N(Cc1ccccc1)C(=O)CN1c2cccc3cccc(c23)S1(=O)=O	nt	nt	-10*	nt	nt	nt
CCOC(=O)c1c(C)[nH]c(C)c1S(=O)(=O)N1CCN(c2ccc(F)cc2)CC1	i	i	i	-0.09	i	-13
CN(CCOCCOc1ccc2ccccc2c1)Cc1ccccc1	i	i	i	-7*	i	-14
Cc1cc(Br)cc(/C=N/NC(=O)c2ccc3c(c2)OCO3)c1O	i	8*	i	1.1	i	-5
CN(CC(=O)Nc1ccc(F)cc1)C(=O)c1ccc(OCc2cn3ccccc3n2)cc1	nt	nt	i	nt	nt	nt

Screening results (PubChem BioAssay)
